Only a selection was taken, and hits are over-represented in it overall.
E-sel inducer – E-selectin induction in HUVECs, primary screen, imaging, HUVEC, immunofluorescence imaging, single point. normalized: neutral wells 0, TNF-alpha wells 100. activation, % at 7.58 µM. actives 0.37% (n = 260,000). AID 686992, 2013;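 active means mean E-selectin-positive cell signal at least 10% of the positive control, reached in at least 60% of replicates, without over 20% cell loss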
Target sequence (P16581 whole entry, looked up): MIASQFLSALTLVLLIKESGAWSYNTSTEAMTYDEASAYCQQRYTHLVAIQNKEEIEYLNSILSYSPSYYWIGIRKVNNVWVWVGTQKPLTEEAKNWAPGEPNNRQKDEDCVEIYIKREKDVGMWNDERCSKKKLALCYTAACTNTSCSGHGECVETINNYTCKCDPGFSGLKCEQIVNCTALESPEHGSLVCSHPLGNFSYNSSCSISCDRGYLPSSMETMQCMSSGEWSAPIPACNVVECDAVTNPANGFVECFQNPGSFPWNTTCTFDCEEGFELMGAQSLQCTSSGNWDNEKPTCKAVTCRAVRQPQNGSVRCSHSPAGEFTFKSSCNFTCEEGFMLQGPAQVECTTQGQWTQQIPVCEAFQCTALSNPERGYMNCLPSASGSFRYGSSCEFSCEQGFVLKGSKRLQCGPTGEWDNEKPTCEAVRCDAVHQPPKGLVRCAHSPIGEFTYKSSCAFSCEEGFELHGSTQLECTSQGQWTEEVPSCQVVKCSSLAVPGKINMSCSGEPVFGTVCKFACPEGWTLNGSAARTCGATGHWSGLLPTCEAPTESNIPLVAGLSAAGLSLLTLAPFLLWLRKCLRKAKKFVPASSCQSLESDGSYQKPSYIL
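assay system = HUVEC, human umbilical vein endothelial cells | input = 3,000 HUVEC seeded per well | medium = EGM-2 growth medium on 0.1% gelatin-coated wells | dosing = one compound dose added by pin transfer | signal = immunofluorescence imaging | read-out basis = % PE-positive cells | control set = TNF-alpha, DMSO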
A number is an active result; - = inactive.

SMILES | E-sel inducer
O=S(=O)(NCCc1csc(-c2ccc(C(F)(F)F)cc2)n1)c1ccc2c(c1)OCCO2 | -
Brc1ccc(/C=N/Nc2ccccn2)cc1 | -
Cc1ccc(S(=O)(=O)N(C)C[C@H]2Oc3c(NC(=O)c4cnccn4)cccc3C(=O)N([C@H](C)CO)C[C@H]2C)cc1 | -
COCC(=O)N1C[C@H](C)[C@@H](OC)CN(C)C(=O)c2ccc(NC(=O)Nc3ccccc3)cc2OC[C@@H]1C | -
C[C@@H]1CN([C@@H](C)CO)C(=O)c2cc(NS(=O)(=O)c3cn(C)cn3)ccc2O[C@H]1CN(C)C(=O)Nc1ccc2c(c1)OCO2 | -
C[C@H]1CCCCO[C@@H](CN(C)C(=O)NC2CCCCC2)[C@@H](C)CN([C@@H](C)CO)C(=O)c2cc(NC(=O)Cc3ccccc3)ccc2O1 | -
CCCNC(=O)C[C@H]1C[C@@H]2c3cc(NS(=O)(=O)c4ccc(F)cc4)ccc3O[C@@H]2[C@@H](CO)O1 | -
CCCC#Cc1ccc2c(c1)O[C@H](CN(C)C(C)=O)[C@H](C)CN([C@@H](C)CO)S2(=O)=O | 123.2
C[C@@H]1CN([C@H](C)CO)C(=O)c2cccc(NC(=O)Nc3ccc(F)cc3)c2O[C@@H]1CN(C)C(=O)NC1CCCCC1 | -
COc1ccc(S(=O)(=O)N(C)C[C@@H]2Oc3ccc(NC(=O)CCCN(C)C)cc3C(=O)N([C@@H](C)CO)C[C@@H]2C)cc1 | 56.9
COc1ccc(NC(=O)N[C@@H]2C=C[C@H](CC(=O)NCc3ccccn3)O[C@@H]2CO)cc1 | -
C[C@@H]1CN([C@@H](C)CO)C(=O)Cc2cc(NS(=O)(=O)c3cccs3)ccc2O[C@@H]1CN(C)C(=O)Nc1ccccc1 | -
C/C=C/c1ccc([C@H]2[C@@H](CO)N3C(=O)CN(C(=O)c4ccncc4)C[C@@H]23)cc1 | -
C[C@@H]1CN([C@@H](C)CO)C(=O)c2cccc(NS(C)(=O)=O)c2O[C@H]1CN(C)Cc1ccc(Oc2ccccc2)cc1 | -
COc1ccc(NC(=O)Nc2ccc3c(c2)C(=O)N([C@H](C)CO)C[C@H](C)[C@@H](CN(C)C(=O)CCC(F)(F)F)OCCCC[C@H](C)O3)cc1 | -
CCCC#Cc1ccc2c(c1)O[C@H](CN(C)C(=O)c1ccccn1)[C@H](C)CN([C@H](C)CO)S2(=O)=O | -
COc1ccc(S(=O)(=O)Nc2ccc3c(c2)C(=O)N([C@H](C)CO)C[C@@H](C)[C@@H](CN(C)Cc2ccc(C(=O)Nc4ccccc4N)cc2)O3)cc1 | -
COc1ccc(S(=O)(=O)Nc2cccc3c2O[C@H](CN(C)S(=O)(=O)c2ccc(F)cc2)[C@H](C)CN([C@H](C)CO)C3=O)cc1 | -
C[C@@H]1CN([C@H](C)CO)C(=O)c2cc(C3=CCCC3)cnc2O[C@@H]1CN(C)C(=O)Nc1ccccc1 | 59
Cc1ccc(S(=O)(=O)NC(C)c2ccccc2)cc1[N+](=O)[O-] (configuration not stated) | -
COc1ccccc1NC(=O)C(C)OC(=O)C1CC(=O)N(c2ccc3c(c2)OCCO3)C1 (configuration not stated) | 107
O=S(=O)(NCc1csc(-c2cccs2)n1)c1cccc(C(F)(F)F)c1 | 60
Cc1ccc(S(=O)(=O)Nc2ccc3c(c2)C(=O)N([C@@H](C)CO)C[C@@H](C)[C@H](CN(C)Cc2ccc4c(c2)OCO4)O3)cc1 | -
O=C(NCCNC(=O)c1ccccn1)c1ccc(F)cc1 | -
C[C@@H]1CN([C@@H](C)CO)C(=O)c2cc(NC(=O)Nc3ccc(F)cc3)ccc2O[C@@H](C)CCCCO[C@H]1CN(C)Cc1ccccc1 | -
SMILES | E-sel inducer
CC(=O)N1CC2(C1)[C@H](c1ccccc1)[C@@H](CO)N2Cc1cccc(Cl)c1 | -
O=C(C1CC1)N1CC(=O)N2[C@H](CO)[C@H](c3ccc(C#CC4CCCC4)cc3)[C@@H]2C1 | -
CO[C@H]1CN(C)C(=O)c2cc(NS(=O)(=O)CC(F)(F)F)ccc2OC[C@H](C)N(Cc2nccs2)C[C@@H]1C | -
CNC[C@H]1Oc2ccc(NS(=O)(=O)c3ccc(OC)cc3)cc2CC(=O)N([C@@H](C)CO)C[C@@H]1C | 60
C[C@@H]1CN([C@H](C)CO)C(=O)c2cccc(NS(C)(=O)=O)c2O[C@@H]1CN(C)Cc1ccc(Oc2ccccc2)cc1 | 41
C[C@@H]1CN([C@@H](C)CO)C(=O)c2cc(NC(=O)Cc3ccccc3)ccc2O[C@H]1CN(C)C(=O)NC1CCCCC1 | -
CC(=O)Nc1ccc2c(c1)C(=O)N(C)[C@H]1CC[C@@H](CC(=O)Nc3cn(C)nc3C)O[C@@H]1CO2 | -
C/C=C/c1ccc([C@H]2[C@H](CO)N3C(=O)CN(Cc4ccc(C)cc4)C[C@@H]23)cc1 | -
COc1ccc(S(=O)(=O)Nc2cccc3c2O[C@H](CN(C)C(=O)Nc2cccc4ccccc24)[C@H](C)CN([C@H](C)CO)C3=O)cc1 | -
COc1ccc(S(=O)(=O)Nc2ccc3c(c2)C(=O)N([C@@H](C)CO)C[C@@H](C)[C@@H](CN(C)Cc2ccc(C(=O)Nc4ccccc4N)cc2)O3)cc1 | 34
COc1ccccc1C(=O)Nc1ccc2c(c1)OC[C@H](C)NC[C@H](C)[C@@H](OC)CN(C)C2=O | -
CC(C)NC(=O)N[C@@H]1CC[C@H](CCNC(=O)C2CCC2)O[C@H]1CO | -
C[C@H](CO)N1C[C@H](C)[C@H](CN(C)S(C)(=O)=O)Oc2ccc(NC(=O)CCCCCC(=O)Nc3ccccc3N)cc2CC1=O | -
CCCNC(=O)[C@H]1[C@H](CO)[C@H]2Cn3c(ccc(C4=CCCC4)c3=O)[C@@H]1N2 | -
CCc1ccc(C(=O)NNc2ccccc2F)cc1 | -
C[C@H]1CN([C@@H](C)CO)C(=O)c2cc(C3=CCCCC3)cnc2O[C@H]1CN(C)S(=O)(=O)c1cn(C)cn1 | -
CC1CCN(CC(=O)N2c3ccccc3CC2C)CC1 (configuration not stated) | -
O=C(C[C@@H]1CC[C@H](NC(=O)CCN2CCCCC2)[C@H](CO)O1)NCc1ccc(Cl)c(Cl)c1 | -
COc1ccc(S(=O)(=O)N(C)C[C@H]2Oc3ccc(NC(=O)CCCN(C)C)cc3C(=O)N([C@H](C)CO)C[C@H]2C)cc1 | -
C[C@H](CO)N1C[C@H](C)[C@H](CN(C)C(=O)c2ccccc2)OCCCC[C@H](C)Oc2ccc(NC(=O)C3CCCCC3)cc2C1=O | -
C[C@H](CO)N1C[C@H](C)[C@H](CN(C)Cc2ccccc2)Oc2c(NC(=O)C3CCOCC3)cccc2C1=O | -
CCNC(=O)[C@H]1[C@H](CO)[C@H]2Cn3c(ccc(C4=CCCCC4)c3=O)[C@H]2N1Cc1ccccc1F | -
O=C(C[C@H]1CC[C@@H]2[C@H](COC[C@H](O)CN2C(=O)c2ccc(F)cc2)O1)Nc1ccc(-c2ccccc2)cc1 | -
O=C(CN1C(=O)NC2(CCCC2)C1=O)Nc1cc(S(=O)(=O)N2CCOCC2)ccc1OCC(F)(F)F | -
COc1ccccc1N1CC(C(=O)OC(C)C(=O)Nc2ccc(F)cc2)CC1=O (configuration not stated) | -
C[C@@H]1CN([C@H](C)CO)C(=O)Cc2cc(NS(=O)(=O)c3cn(C)cn3)ccc2O[C@H]1CN(C)S(C)(=O)=O | -
